Data reported in ChEMBL document CHEMBL3112527, “Quinoline-pyrimidine hybrids: synthesis, antiplasmodial activity, SAR, and mode of action studies” (J Med Chem, 2014).
Values after ≈ are worked out from the molar mass of the structure shown. Active and inactive are the calls of the source. No cut-off for these calls is given here.

How the values were obtained:
Human alphaherpesvirus 2 = assay: Antiviral activity against HSV-2 G infected in HEL cells assessed as inhibition of virus-induced cytopathicity; type: functional, organism-based; settings: strain G
How it was run: (§1)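 Confluent monolayers (HEL, Vero, HeLa or CrFK, as applicable) were inoculated with 100 CCID50 of virus, with 1 CCID50 being the dose that infects 50% of cultures. Infection ran in the presence of varying compound concentrations. Inhibition of virus-induced cytopathicity was scored against infected cultures left untreated.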

Human alphaherpesvirus 1 [1] = assay: Antiviral activity against HSV-1 KOS infected in HEL cells assessed as inhibition of virus-induced cytopathicity; type: functional, organism-based; how it was run: as §1
[2] = Solubility of the compound in octanol at pH 7.4 by HPLC analysis; type: physicochemical
[3] = n-octanol-PBS buffer distribution coefficient, log D of the compound at pH 7.4 after 24 hrs by HPLC analysis; type: physicochemical
[4] = Aqueous solubility of the compound in PBS buffer at pH 7.4 after 24 hrs by HPLC analysis; type: physicochemical; settings: pH 7.4, 24 h
[5] = Selectivity index, ratio of CC50 for cat CRFK cells to IC50 for chloroquine-resistant asexual erythrocytic stage of Plasmodium falciparum Dd2; type: functional
How it was run: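 Ratio of CRFK CC50 (μM) to Dd2 IC50 […]. CC50 is the 50% cytotoxic concentration in feline kidney CRFK cells, measured as cell viability by colorimetric formazan-based MTS assay. Dd2 IC50 is from the parasite LDH growth-inhibition assay.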

[6] = Cytotoxicity against cat CRFK cells assessed as cell viability by MTS assay; type: cell-based, Felis catus
How it was run: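 CRFK cells were exposed to varying sample concentrations. Cell viability was measured with the colorimetric formazan-based MTS assay, and the 50% cytotoxic concentration (CC50) was derived from it.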

[7] = Cytotoxicity against human HeLa cells assessed as alteration of cell morphology by microscopic analysis; type: cell-based; settings: read-out: MIC
How it was run: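 Cells (Vero, HEL, MDCK or HeLa) were exposed to a range of sample concentrations. The value reported is the concentration required to cause a microscopically detectable alteration of normal cell morphology.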

Plasmodium falciparum [8] = assay: Antiplasmodial activity against chloroquine-resistant asexual erythrocytic stage of Plasmodium falciparum Dd2 assessed as parasite growth inhibition by lactate dehydrogenase assay; type: functional, organism-based
How it was run: (§2)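 Parasite lactate dehydrogenase assay (modified Makler method). Samples held as 20 mg/mL stocks in DMSO, diluted on test day. Full dose-response: starting at 10 μg/mL, 2-fold serial dilution in complete medium over 10 concentrations down to 0.02 μg/mL. Chloroquine, artesunate and MMV390048 served as references. IC50 from nonlinear dose-response curve fitting; mean of three independent experiments.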

Plasmodium falciparum [9] = assay: Antiplasmodial activity against chloroquine-sensitive asexual erythrocytic stage of Plasmodium falciparum D10 assessed as parasite growth inhibition by lactate dehydrogenase assay; type: functional, organism-based; how it was run: as §2
Felid alphaherpesvirus 1 = assay: Antiviral activity against Feline herpesvirus infected in cat CRFK cells assessed as inhibition of virus-induced cytopathicity; type: functional, organism-based; how it was run: as §1
Feline coronavirus = assay: Antiviral activity against Feline coronavirus infected in cat CRFK cells assessed as inhibition of virus-induced cytopathicity; type: functional, organism-based; how it was run: as §1
Human alphaherpesvirus 3 = assay: Antiviral activity against Varicella-zoster virus infected in HEL cells assessed as inhibition of virus-induced cytopathicity; type: functional, organism-based
Human betaherpesvirus 5 [10] = assay: Antiviral activity against Cytomegalovirus Davis infected in HEL cells assessed as inhibition of virus-induced cytopathicity; type: functional, organism-based
Human betaherpesvirus 5 [11] = assay: Antiviral activity against Cytomegalovirus AD169 infected in HEL cells assessed as inhibition of virus-induced cytopathicity; type: functional, organism-based
[12] = tested on: Respiratory syncytial virus; assay: Antiviral activity against Respiratory syncytial virus infected in human HeLa cells assessed as inhibition of virus-induced cytopathicity; type: functional, organism-based; how it was run: as §1
Coxsackievirus B4 [13] = assay: Antiviral activity against Coxsackievirus B4 infected in human HeLa cells assessed as inhibition of virus-induced cytopathicity; type: functional, organism-based; how it was run: as §1
Influenza A virus H3N2 = assay: Antiviral activity against Influenza A virus H3N2 infected in MDCK cells assessed as inhibition of virus-induced cytopathicity; type: functional, organism-based
How it was run: (§3)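 Confluent monolayers in 96-well plates were inoculated with 100 CCID50 of virus in the presence of varying concentrations of compound. Read-out was inhibition of virus-induced cytopathicity, compared with untreated infected cultures. Cytotoxicity was judged microscopically or by MTT viability staining.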

[14] = tested on: Vesicular stomatitis virus; assay: Antiviral activity against Vesicular stomatitis virus infected in human HeLa cells assessed as inhibition of virus-induced cytopathicity; type: functional, organism-based; how it was run: as §3
Influenza A virus = assay: Antiviral activity against influenza A virus H1N1 infected in MDCK cells assessed as inhibition of virus-induced cytopathicity; type: functional, organism-based; how it was run: as §3
Punta Toro virus = assay: Antiviral activity against Punta Toro virus infected in African green monkey Vero cells assessed as inhibition of virus-induced cytopathicity; type: functional, organism-based; how it was run: as §1
Coxsackievirus B4 [15] = assay: Antiviral activity against Coxsackievirus B4 infected in African green monkey Vero cells assessed as inhibition of virus-induced cytopathicity; type: functional, organism-based; how it was run: as §1
Sindbis virus = assay: Antiviral activity against Sindbis virus infected in African green monkey Vero cells assessed as inhibition of virus-induced cytopathicity; type: functional, organism-based
[16] = tested on: Mammalian orthoreovirus 1; assay: Antiviral activity against Reovirus 1 infected in African green monkey Vero cells assessed as inhibition of virus-induced cytopathicity; type: functional, organism-based; how it was run: as §1
Human respirovirus 3 = assay: Antiviral activity against parainfluenza virus 3 infected in African green monkey Vero cells assessed as inhibition of virus-induced cytopathicity; type: functional, organism-based; how it was run: as §1
Human alphaherpesvirus 1 [17] = assay: Antiviral activity against thymidine kinase-negative acyclovir-resistant HSV-1 KOS infected in HEL cells assessed as inhibition of virus-induced cytopathicity; type: functional, organism-based; how it was run: as §3
[18] = tested on: Vesicular stomatitis virus; assay: Antiviral activity against Vesicular stomatitis virus infected in HEL cells assessed as inhibition of virus-induced cytopathicity; type: functional, organism-based; how it was run: as §3
Vaccinia virus = assay: Antiviral activity against Vaccinia virus infected in HEL cells assessed as inhibition of virus-induced cytopathicity; type: functional, organism-based; settings: Orthopoxvirus vaccinia; how it was run: as §3

SMILES: Clc1ccc2c(NCCCOc3nccc(Cl)n3)ccnc2c1
- inhibition (Human alphaherpesvirus 2): inactive
- inhibition (Human alphaherpesvirus 1 [1]): inactive
- solubility [2]: 2.19 µM (≈ 0.765 µg/mL)
- logD at 24 h [3]: 1.04
- solubility [4]: 0.2 µM (≈ 0.0698 µg/mL)
- Ratio CC50/IC50 [5]: >490
- CC50 [6]: > 100000 nM
- MCC [7]: > 100 µM
- IC50 (Plasmodium falciparum [8]): 204 nM
- IC50 (Plasmodium falciparum [9]): 304 nM
- inhibition (Felid alphaherpesvirus 1): inactive
- inhibition (Feline coronavirus): inactive
- inhibition (Human alphaherpesvirus 3): inactive
- inhibition (Human betaherpesvirus 5 [10]): inactive
- inhibition (Human betaherpesvirus 5 [11]): inactive
- inhibition [12]: inactive
- inhibition (Coxsackievirus B4 [13]): inactive
- inhibition (Influenza A virus H3N2): inactive
- inhibition [14]: inactive
- inhibition (Influenza A virus): inactive
- inhibition (Punta Toro virus): inactive
- inhibition (Coxsackievirus B4 [15]): inactive
- inhibition (Sindbis virus): inactive
- inhibition [16]: inactive
- inhibition (Human respirovirus 3): inactive
- inhibition (Human alphaherpesvirus 1 [17]): inactive
- inhibition [18]: inactive
- inhibition (Vaccinia virus): inactive

SMILES: Clc1ccc2c(NCCCNc3ccnc(Cl)n3)ccnc2c1
- inhibition (Human alphaherpesvirus 2): inactive
- inhibition (Human alphaherpesvirus 1 [1]): inactive
- solubility [2]: 1.01 µM (≈ 0.352 µg/mL)
- logD at 24 h [3]: 0.229
- solubility [4]: 0.6 µM (≈ 0.209 µg/mL)
- Ratio CC50/IC50 [5]: >483
- CC50 [6]: > 100000 nM
- MCC [7]: > 100 µM
- IC50 (Plasmodium falciparum [8]): 207 nM
- IC50 (Plasmodium falciparum [9]): 270 nM
- inhibition (Felid alphaherpesvirus 1): inactive
- inhibition (Feline coronavirus): inactive
- inhibition (Human alphaherpesvirus 3): inactive
- inhibition (Human betaherpesvirus 5 [10]): inactive
- inhibition (Human betaherpesvirus 5 [11]): inactive
- inhibition [12]: inactive
- inhibition (Coxsackievirus B4 [13]): inactive
- inhibition (Influenza A virus H3N2): inactive
- inhibition [14]: inactive
- inhibition (Influenza A virus): inactive
- inhibition (Punta Toro virus): inactive
- inhibition (Coxsackievirus B4 [15]): inactive
- inhibition (Sindbis virus): inactive
- inhibition [16]: inactive
- inhibition (Human respirovirus 3): inactive
- inhibition (Human alphaherpesvirus 1 [17]): inactive
- inhibition [18]: inactive
- inhibition (Vaccinia virus): inactive

SMILES: Clc1ccc2c(NCCCNc3nccc(N4CCNCC4)n3)ccnc2c1
- inhibition (Human alphaherpesvirus 2): inactive
- inhibition (Human alphaherpesvirus 1 [1]): inactive
- solubility [2]: 0.75 µM (≈ 0.298 µg/mL)
- logD at 24 h [3]: 0.102
- solubility [4]: 0.6 µM (≈ 0.239 µg/mL)
- Ratio CC50/IC50 [5]: 36
- CC50 [6]: 74000 nM
- MCC [7]: 100 µM
- IC50 (Plasmodium falciparum [8]): 2000 nM
- IC50 (Plasmodium falciparum [9]): 113 nM
- inhibition (Felid alphaherpesvirus 1): inactive
- inhibition (Feline coronavirus): inactive
- inhibition (Human alphaherpesvirus 3): inactive
- inhibition (Human betaherpesvirus 5 [10]): inactive
- inhibition (Human betaherpesvirus 5 [11]): inactive
- inhibition [12]: inactive
- inhibition (Coxsackievirus B4 [13]): inactive
- inhibition (Influenza A virus H3N2): inactive
- inhibition [14]: inactive
- inhibition (Influenza A virus): inactive
- inhibition (Punta Toro virus): inactive
- inhibition (Coxsackievirus B4 [15]): inactive
- inhibition (Sindbis virus): inactive
- inhibition [16]: inactive
- inhibition (Human respirovirus 3): inactive
- inhibition (Human alphaherpesvirus 1 [17]): inactive
- inhibition [18]: inactive
- inhibition (Vaccinia virus): inactive

SMILES: Clc1ccc2c(NCCCNc3nccc(N4CCOCC4)n3)ccnc2c1
- inhibition (Human alphaherpesvirus 2): inactive
- inhibition (Human alphaherpesvirus 1 [1]): inactive
- solubility [2]: 0.95 µM (≈ 0.379 µg/mL)
- logD at 24 h [3]: 0.257
- solubility [4]: 0.53 µM (≈ 0.211 µg/mL)
- Ratio CC50/IC50 [5]: >632
- CC50 [6]: > 100000 nM
- MCC [7]: > 100 µM
- IC50 (Plasmodium falciparum [8]): 158 nM
- IC50 (Plasmodium falciparum [9]): 55 nM
- inhibition (Felid alphaherpesvirus 1): inactive
- inhibition (Feline coronavirus): inactive
- inhibition (Human alphaherpesvirus 3): inactive
- inhibition (Human betaherpesvirus 5 [10]): inactive
- inhibition (Human betaherpesvirus 5 [11]): inactive
- inhibition [12]: inactive
- inhibition (Coxsackievirus B4 [13]): inactive
- inhibition (Influenza A virus H3N2): inactive
- inhibition [14]: inactive
- inhibition (Influenza A virus): inactive
- inhibition (Punta Toro virus): inactive
- inhibition (Coxsackievirus B4 [15]): inactive
- inhibition (Sindbis virus): inactive
- inhibition [16]: inactive
- inhibition (Human respirovirus 3): inactive
- inhibition (Human alphaherpesvirus 1 [17]): inactive
- inhibition [18]: inactive
- inhibition (Vaccinia virus): inactive

SMILES: Clc1ccc2c(NCCCNc3nccc(N4CCCC4)n3)ccnc2c1
- inhibition (Human alphaherpesvirus 2): inactive
- inhibition (Human alphaherpesvirus 1 [1]): inactive
- solubility [2]: 1.25 µM (≈ 0.479 µg/mL)
- logD at 24 h [3]: 0.756
- solubility [4]: 0.22 µM (≈ 0.0842 µg/mL)
- Ratio CC50/IC50 [5]: 327
- CC50 [6]: 49000 nM
- MCC [7]: 100 µM
- IC50 (Plasmodium falciparum [8]): 151 nM
- IC50 (Plasmodium falciparum [9]): 28.7 nM
- inhibition (Felid alphaherpesvirus 1): inactive
- inhibition (Feline coronavirus): inactive
- inhibition (Human alphaherpesvirus 3): inactive
- inhibition (Human betaherpesvirus 5 [10]): inactive
- inhibition (Human betaherpesvirus 5 [11]): inactive
- inhibition [12]: inactive
- inhibition (Coxsackievirus B4 [13]): inactive
- inhibition (Influenza A virus H3N2): inactive
- inhibition [14]: inactive
- inhibition (Influenza A virus): inactive
- inhibition (Punta Toro virus): inactive
- inhibition (Coxsackievirus B4 [15]): inactive
- inhibition (Sindbis virus): inactive
- inhibition [16]: inactive
- inhibition (Human respirovirus 3): inactive
- inhibition (Human alphaherpesvirus 1 [17]): inactive
- inhibition [18]: inactive
- inhibition (Vaccinia virus): inactive

SMILES: Clc1ccc2c(NCCCNc3ccnc(N4CCCCC4)n3)ccnc2c1
- inhibition (Human alphaherpesvirus 2): inactive
- inhibition (Human alphaherpesvirus 1 [1]): inactive
- solubility [2]: 2.02 µM (≈ 0.802 µg/mL)
- logD at 24 h [3]: 0.801
- solubility [4]: 0.32 µM (≈ 0.127 µg/mL)
- Ratio CC50/IC50 [5]: 334
- CC50 [6]: 55000 nM
- MCC [7]: 20 µM
- IC50 (Plasmodium falciparum [8]): 166 nM
- IC50 (Plasmodium falciparum [9]): 65.5 nM
- inhibition (Felid alphaherpesvirus 1): inactive
- inhibition (Feline coronavirus): inactive
- inhibition (Human alphaherpesvirus 3): inactive
- inhibition (Human betaherpesvirus 5 [10]): inactive
- inhibition (Human betaherpesvirus 5 [11]): inactive
- inhibition [12]: inactive
- inhibition (Coxsackievirus B4 [13]): inactive
- inhibition (Influenza A virus H3N2): inactive
- inhibition [14]: inactive
- inhibition (Influenza A virus): inactive
- inhibition (Punta Toro virus): inactive
- inhibition (Coxsackievirus B4 [15]): inactive
- inhibition (Sindbis virus): inactive
- inhibition [16]: inactive
- inhibition (Human respirovirus 3): inactive
- inhibition (Human alphaherpesvirus 1 [17]): inactive
- inhibition [18]: inactive
- inhibition (Vaccinia virus): inactive
